This note sets out measurements from paper PMC7429274 (ACS infectious diseases, 2020).

Test [1] deals with flow cell-grown P. aeruginosa PAO1 biofilms. The test is described as follows: Peptide labeling of flow-grown biofilms by CLSM. It is filed as cell-based, Pseudomonas aeruginosa. The conditions noted are these: 24 h flow cell biofilms; for Biofilm labeling (CLSM): 2 μM peptide in PBS, 1 h, room temperature; for Labeling pattern / localization within biofilms (CLSM): 2 μM peptide, single slice at mid-height.

Test [2] deals with planktonic P. aeruginosa cells (PAO1, TdTomato). The test is described as follows: Probe binding to planktonic cells by flow cytometry. The format is cell-based, Pseudomonas aeruginosa. The conditions noted are these: 10, 5 or 1 μM, 30 min, room temperature, Fig. S2. In short, it runs like this: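 PAO1 with constitutive TdTomato plasmid was diluted 1:100 in LB without NaCl and grown 3 h at 37°C, 200 rpm, to mid-log. Cells were pelleted, resuspended in PBS at 10⁸ CFU/mL, labelled with FITC-peptide, washed, and fixed in 4% PFA for 20 min. 10,000 events per sample, gated on FSC/SSC and excluding low-TdTomato events. FITC MFI was normalised to autofluorescence. Two biological replicates, mean ± standard deviation.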

The subject of test [3] is Human A549 type II alveolar epithelial cells. Description: Epithelial cell infection model, CLSM colocalization with epithelial cells. The settings on record: uninfected A549 cells, Fig. S8. The format is cell-based. In a few lines: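 A549 cells seeded at 20,000/well in RPMI 1640 with 10% FBS and 100 U pen/strep for 3 days to ~70% confluency, then prelabelled with 1 μM cell tracker blue for 20 min at 37°C. Washed twice in warm PBS, stained with 2 μM FITC-labelled peptide for 1 h at 37°C, washed twice, fixed in 4% paraformaldehyde for 30 min. CLSM with 60x oil objective.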

The subject of test [4] is P. aeruginosa (strain PAO1). The test is described as follows: Bacterial growth inhibition. The format is cell-based, Pseudomonas aeruginosa. The conditions noted are these: Fig. S3. In short, it runs like this: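 PAO1 grown from overnight culture (diluted 1:100 in LB without NaCl) at 37°C, 5% CO₂, 200 rpm to mid-log (OD₆₀₀ 0.5), pelleted, resuspended in Mueller-Hinton broth to OD₆₀₀ 0.1 (~10⁷ CFU/mL). Serially diluted FITC-labelled peptide added in triplicate; gentamycin 10 μg/mL positive control, PBS mock. OD₆₀₀ read every 30 min for 16 h at 37°C, 5% CO₂. Background-corrected mean OD normalised to PBS wells, as percentage.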

Test [5] has as its system P. aeruginosa-infected wounds. Description: In vivo optical imaging in mouse infected wound model. The conditions noted are these: 6 h post probe injection, p<0.0035, Fig. S7. Also noted: species or system female BALB/c athymic nude mice. In a few lines:
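Wounded mice (6 mm dorsal biopsies, 48 h recovery) had wounds inoculated with ~10⁷ cells of a 50:50 lux-tagged/TdTomato PAO1 mix or PBS. Cy5-labelled peptide probe (60 nmoles, tail vein) or PBS was injected 24 h later; groups n=4, 3, 2. Isoflurane-anaesthetised mice were imaged at 3, 6 and 18 h. Bioluminescence integration was 2 s; fluorescence excitation was 640 nm. ROI wound Cy5 was normalised to surrounding non-wound tissue.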

For test [6], the system named is human primary neutrophils infected or not with PAO1-GFP+. Description: Human primary neutrophil infection model, imaging flow cytometry. It is filed as cell-based.
Test [7] deals with P. aeruginosa-infected wounds. Description: Ex vivo CLSM of sectioned wound tissue. The format is in vivo, female BALB/c athymic nude mice. The settings on record: harvested after 18 h imaging. In short, it runs like this:
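Two 6 mm full-thickness dorsal wounds per mouse, occlusive dressing, 48 h recovery. Wounds were then inoculated with 60 μL containing ~10⁷ cells of a 50:50 mix of lux-tagged and TdTomato PAO1, or mock-treated with PBS. Cy5-labelled peptide probe, 60 nmoles, was given by tail vein 24 h later. After the 18 h imaging point, mice were CO₂-euthanised. Wounds were DAPI-stained (1 μg/mL, 10 min), fixed in 4% PFA for 24 h, OCT cryosectioned and imaged by CLSM.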

The test system of test [8] is P. aeruginosa aggregates (PAO1-mCherry) on A549 cells. Description: Epithelial cell infection model, CLSM colocalization with bacteria. The format is cell-based, Pseudomonas aeruginosa. The settings on record: Cy5-labeled probes, Fig. S5.

Primed or numbered codes have the meaning given here. Ends that are not written are not given here. FITC′ = fluorescein isothiocyanate label

As to “^aFITC-KRNQRMARYRRGT ({FITC′}-KRNQRMARYRRGT) [UBIsc-FITC, reference compound]”, in test [1], the “Biofilm labeling (CLSM)” value is listed as “failed to label biofilms”. For the same substance, the “Labeling of planktonic P. aeruginosa cells (FITC MFI, flow cytometry)” value in test [2] was “minimal targeting of P. aeruginosa cells”.

For ^aFITC-WWKKWWKK [WK8-FITC], in test [1], the “Biofilm labeling (CLSM)” value is on record as “biofilm labeling was observed” and the “Labeling pattern / localization within biofilms (CLSM)” value was “penetrated into biofilms”. The “Targeting of epithelial cells in the absence of infection” value (“Targeting of epithelial cells” below) in test [3] is reported as “moderate targeting of these cells”. Moreover, in test [2], the “Labeling of planktonic P. aeruginosa cells (FITC MFI, flow cytometry)” value is “to a lesser degree than LG21-FITC and LL37-FITC”.

“(4Iph)(f)LPNSNHIKQGL-Cy5^b [4Iphf-HN17-Cy5]”: the “Bactericidal effects against P. aeruginosa” value in test [4] is recorded as “no bactericidal effects”. Moreover, the “Biofilm labeling (CLSM)” value in test [1] is recorded as “retained similar biofilm targeting properties”. Also, the “Cy5 signal enhancement in infected wounds vs PBS-treated wounds” value in test [5] is “reached statistical significance compared to PBS-treated wounds”. Also, the “Percentage of neutrophils that were Cy5+” value in test [6] (each of the four populations) is on record as “greater than 87%”; in test [6] (infected neutrophils with irregular morphology) it was 99.8%; in test [6] (uninfected cells with normal morphology), 87.8%. Also, the “Colocalization between Cy5 and GFP (similarity feature)” value in test [6] (every cell, all infected neutrophils regardless of morphology) is reported as less than 0.2. In addition, the “Cy5 fluorescence in sectioned wound tissue (CLSM)” value is recorded as “intense, multi-focal pockets” in test [7] (infected wound) and “minimal Cy5 fluorescence” in test [7] (uninfected wound). Besides, the “Targeting in the epithelial cell infection model (Cy5 probes)” value in test [8] is recorded as “biofilm specificity in the epithelial cell infection model”.

^aFITC-WWRRWWR [WR8-FITC]: in test [1], the “Biofilm labeling (CLSM)” value was “biofilm labeling was observed” and the “Labeling pattern / localization within biofilms (CLSM)” value is “penetrated into biofilms”. Besides, the “Targeting of epithelial cells” value in test [3] is “moderate targeting of these cells”. For the same substance, the “Labeling of planktonic P. aeruginosa cells (FITC MFI, flow cytometry)” value in test [2] is “to a lesser degree than LG21-FITC and LL37-FITC”.

Consider “^aFITC-LLPIVGNLLKSLLGWKRKRFG [LG21-FITC]”, for which, in test [1], the “Biofilm labeling (CLSM)” value is reported as “biofilm labeling was observed” and the “Labeling pattern / localization within biofilms (CLSM)” value is “localized to the periphery of biofilms”. Further, the “Targeting of epithelial cells” value in test [3] was “did not target epithelial cells in the absence of infection”. For the same substance, in test [2], the “Labeling of planktonic P. aeruginosa cells (FITC MFI, flow cytometry)” value was “greatest targeting of planktonic cells”.

For the substance “^aFITC-LLGDFFRKSKEKIGKEFKRIVQRIKDFLRNLVPRTES [LL37-FITC, reference compound]”, in test [1], the “Biofilm labeling (CLSM)” value was “biofilm labeling was observed” and the “Labeling pattern / localization within biofilms (CLSM)” value is “localized to the periphery of biofilms”. Further, the “Labeling of planktonic P. aeruginosa cells (FITC MFI, flow cytometry)” value in test [2] was “greatest targeting of planktonic cells”.

“(4Iph)(f)LPNSNHIKQGL-FITC^b [4Iphf-HN17-FITC]”: in test [1], the “Biofilm labeling (CLSM)” value was “biofilm labeling was observed” and the “Labeling pattern / localization within biofilms (CLSM)” value is recorded as “penetrated into biofilms”. Moreover, in test [3], the “Targeting of epithelial cells” value is on record as “did not target epithelial cells in the absence of infection”. Moreover, in test [2], the “Labeling of planktonic P. aeruginosa cells (FITC MFI, flow cytometry)” value is “to a lesser degree than LG21-FITC and LL37-FITC”.

Consider “^aFITC-TGRAKRRMQYNRR [UBI29-41-FITC, reference compound]”, for which the “Biofilm labeling (CLSM)” value in test [1] is recorded as “failed to label biofilms”. Besides, the “Labeling of planktonic P. aeruginosa cells (FITC MFI, flow cytometry)” value in test [2] is “minimal targeting of P. aeruginosa cells”.

For “^aFITC-WPRRPWRR ({FITC′}-WPRRPWRR) [WR8-Pro-FITC]”, in test [1], the “Biofilm labeling (CLSM)” value is “complete lack of binding”. In test [2], the “Labeling of planktonic P. aeruginosa cells (FITC MFI, flow cytometry)” value is given as “minimal targeting of P. aeruginosa cells”.
